# Assay results published in ChEMBL document CHEMBL1139521, “Synthetic iminosugar derivatives as new potential immunosuppressive agents” (J Med Chem, 2005).
# Experiments:
# Format in all cases: functional
# Mus musculus [1] = species on record: Mus musculus; test: Effect on level of IFN-gamma secretion splenocytes in mice following treatment with 25 uM compound done for 72 hr at 37 degree C
# Outline: (§1)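 Mouse spleen cells stimulated with concanavalin A in the presence of 25 µM test agent (acetate form) at 37 °C, 5% CO2 for 72 h. Cytokine levels (IL-4 or IFN-γ) in the culture supernatant measured by mouse ELISA kit. Reduction expressed relative to control. Means ± SEM of at least three independent experiments.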
# Mus musculus [2] = species on record: Mus musculus; test: Effect on level of IL-4 secretion in mice splenocytes following treatment with 25 uM compound done for 72 hr at 37 degree C; outline: as §1
# [3] = Inhibitory concentration against proliferation of mouse splenocytes was determined by measuring mitochondrial dehydrogenase activity using MTT assay
# Outline: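 Mouse splenocyte proliferation measured by a 72 h MTT assay, with mitochondrial dehydrogenase activity of surviving cells as read-out. Test agents were in acetate form. Cyclosporin A was included as a comparator. IC50 taken as the concentration giving 50% inhibition.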
SMILES,Reduction (Mus musculus [1]) [%],Reduction (Mus musculus [2]) [%],IC50 [3] [µM]
OC[C@H]1N[C@H](CO)[C@H](O)C(O)[C@H]1O (stereo not given in full),75.89,69.2,519
OC[C@@H]1N[C@@H](CO)[C@H](O)C(O)[C@H]1O (stereo not given in full),51.6,84.6,272
O=C(O)[C@H]1N[C@H](CO)[C@H](O)[C@H](O)[C@H]1O,31.2,30.8,340
O=C(O)[C@H]1N[C@@H](CO)[C@H](O)[C@H](O)[C@H]1O,24.2,92.3,346
OC[C@@H]1N[C@H](CO)[C@H](O)[C@@H](O)[C@H]1O,86.2,92.3,332
